ChEMBL document CHEMBL5674868, “Cancer Cells Hijack PRC2 to Modify Multiple Cytokine Pathways” (PLoS One, 2015)
Active and inactive are the calls of the source. The rule behind the calls is not given here.

Assays:
Type in all cases: cell-based
[1] = biological target: Histone-lysine N-methyltransferase EZH2 (Homo sapiens) (UniProt Q15910); assay: Inhibition of EZH2 in human MCF7 cells assessed as effect on HPRT mRNA level after 6 hrs by RT-PCR analysis
Method in brief: (§1)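 Cells were treated for two four-day cycles with 2 μM GSK343 or UNC1999, then left untreated or stimulated with human IFNγ for 6 h. mRNA was measured by reverse transcription quantitative PCR and normalized to β-actin. Three biological replicates were run per treatment group.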

[2] = biological target: Histone-lysine N-methyltransferase EZH2 (Homo sapiens) (UniProt Q15910); assay: Inhibition of EZH2 in human A549 cells assessed as increase in TNF-alpha-induced VEGFA level for 24 hrs by multiplexing laser bead assay
Method in brief: (§2)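 A549 cells were pretreated with vehicle or UNC1999 over two four-day cycles at 2 μM. They were seeded at 3×10^4/well, rested for 4 h, then exposed for 24 h to no stimulus, 5 μg/ml E. coli LPS or 10 U/ml TNFα. Secreted cytokines in the supernatants were quantified by a 41-plex laser bead assay.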

[3] = biological target: Histone-lysine N-methyltransferase EZH2 (Homo sapiens) (UniProt Q15910); assay: Inhibition of EZH2 in human MCF7 cells assessed as effect on HPRT mRNA level after 6 hrs by RT-PCR analysis in presence of IFN-gamma; method in brief: as §1
[4] = biological target: Histone-lysine N-methyltransferase EZH2 (Homo sapiens) (UniProt Q15910); assay: Inhibition of EZH2 in human A549 cells assessed as increase in IFN-gamma-induced CXCL10 level for 24 hrs by ELISA
Method in brief: (§3)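 A549 cells were pretreated for two four-day cycles with 2 μM UNC1999 or with DMSO. They were seeded at 3×10^4/well, allowed to settle for 4 h, then given the indicated concentrations of IFNγ, IL1β, LPS or TNFα for 24 h. Secreted IL6, IL8 or CXCL10 in the supernatant was measured by ELISA in duplicate. n = 3; ANOVA followed by Fisher test.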

[5] = biological target: Histone-lysine N-methyltransferase EZH2 (Homo sapiens) (UniProt Q15910); assay: Inhibition of EZH2 in human A549 cells assessed as increase in LPS-induced IL-6 level for 24 hrs by multiplexing laser bead assay; method in brief: as §2
[6] = biological target: Histone-lysine N-methyltransferase EZH2 (Homo sapiens) (UniProt Q15910); assay: Inhibition of EZH2 in human A549 cells assessed as increase in LPS-induced TGF-A level for 24 hrs by multiplexing laser bead assay; method in brief: as §2
[7] = biological target: Histone-lysine N-methyltransferase EZH2 (Homo sapiens) (UniProt Q15910); assay: Inhibition of EZH2 in human MCF7 cells assessed as effect on PITX2 mRNA level after 6 hrs by RT-PCR analysis
Method in brief: (§4)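 Cells pretreated for two 4-day cycles with 2 µM GSK343 or UNC1999, then left unstimulated or given human IFNγ for 6 h. RNA reverse-transcribed and measured by quantitative PCR, normalized to β-actin. Three biological replicates per treatment group.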

[8] = biological target: Histone-lysine N-methyltransferase EZH2 (Homo sapiens) (UniProt Q15910); assay: Inhibition of EZH2 in human A549 cells assessed as effect on PITX2 mRNA level after 6 hrs by RT-PCR analysis; method in brief: as §1
[9] = biological target: Histone-lysine N-methyltransferase EZH2 (Homo sapiens) (UniProt Q15910); assay: Inhibition of EZH2 in human A549 cells assessed as increase in TNF-alpha-induced PDGFA level for 24 hrs by multiplexing laser bead assay; method in brief: as §2
[10] = biological target: Histone-lysine N-methyltransferase EZH2 (Homo sapiens) (UniProt Q15910); assay: Inhibition of EZH2 in human A549 cells assessed as effect on IRF1 mRNA level after 6 hrs by RT-PCR analysis; method in brief: as §1
[11] = biological target: Histone-lysine N-methyltransferase EZH2 (Homo sapiens) (UniProt Q15910); assay: Inhibition of EZH2 in human A549 cells assessed as increase in IL-1beta-induced IL-6 level for 24 hrs by ELISA; method in brief: as §3
[12] = biological target: Histone-lysine N-methyltransferase EZH2 (Homo sapiens) (UniProt Q15910); assay: Inhibition of EZH2 in human HeLa cells assessed as effect on PITX2 mRNA level after 6 hrs by RT-PCR analysis; method in brief: as §1
[13] = biological target: Histone-lysine N-methyltransferase EZH2 (Homo sapiens) (UniProt Q15910); assay: Inhibition of EZH2 in human A549 cells assessed as increase in IFN-gamma-induced SUZ12-repressed ISGs mRNA level after 6 hrs by RT-PCR analysis; method in brief: as §1
[14] = biological target: Histone-lysine N-methyltransferase EZH2 (Homo sapiens) (UniProt Q15910); assay: Inhibition of EZH2 in human ASPC1 cells assessed as effect on IRF1 mRNA level after 6 hrs by RT-PCR analysis; method in brief: as §1
[15] = biological target: Histone-lysine N-methyltransferase EZH2 (Homo sapiens) (UniProt Q15910); assay: Inhibition of EZH2 in human A549 cells assessed as increase in TNF-alpha-induced CXCL-10 level for 24 hrs by multiplexing laser bead assay; method in brief: as §2
[16] = biological target: Histone-lysine N-methyltransferase EZH2 (Homo sapiens) (UniProt Q15910); assay: Inhibition of EZH2 in human A549 cells assessed as increase in TNF-alpha-induced IL-8 level for 24 hrs by multiplexing laser bead assay; method in brief: as §2
[17] = biological target: Histone-lysine N-methyltransferase EZH2 (Homo sapiens) (UniProt Q15910); assay: Inhibition of EZH2 in human A549 cells assessed as increase in LPS-induced IL-8 level for 24 hrs by multiplexing laser bead assay; method in brief: as §2
[18] = biological target: Histone-lysine N-methyltransferase EZH2 (Homo sapiens) (UniProt Q15910); assay: Inhibition of EZH2 in human HeLa cells assessed as effect on HPRT mRNA level after 6 hrs by RT-PCR analysis; method in brief: as §1
[19] = biological target: Histone-lysine N-methyltransferase EZH2 (Homo sapiens) (UniProt Q15910); assay: Inhibition of EZH2 in human MCF7 cells assessed as effect on IRF1 mRNA level after 6 hrs by RT-PCR analysis in presence of IFN-gamma; method in brief: as §4
[20] = biological target: Histone-lysine N-methyltransferase EZH2 (Homo sapiens) (UniProt Q15910); assay: Inhibition of EZH2 in human A549 cells assessed as increase in TNF-alpha-induced IL-6 level for 24 hrs by multiplexing laser bead assay; method in brief: as §2
[21] = biological target: Histone-lysine N-methyltransferase EZH2 (Homo sapiens) (UniProt Q15910); assay: Inhibition of EZH2 in human A549 cells assessed as increase in LPS-induced IL-8 level for 24 hrs by ELISA; method in brief: as §3
[22] = biological target: Histone-lysine N-methyltransferase EZH2 (Homo sapiens) (UniProt Q15910); assay: Inhibition of EZH2 in human A549 cells assessed as effect on HPRT mRNA level after 6 hrs by RT-PCR analysis in presence of IFN-gamma; method in brief: as §1
[23] = biological target: Histone-lysine N-methyltransferase EZH2 (Homo sapiens) (UniProt Q15910); assay: Inhibition of EZH2 in human MCF7 cells assessed as effect on PITX2 mRNA level after 6 hrs by RT-PCR analysis in presence of IFN-gamma; method in brief: as §4
[24] = biological target: Histone-lysine N-methyltransferase EZH2 (Homo sapiens) (UniProt Q15910); assay: Inhibition of EZH2 in human MCF7 cells assessed as effect on IRF1 mRNA level after 6 hrs by RT-PCR analysis; method in brief: as §1
[25] = biological target: Histone-lysine N-methyltransferase EZH2 (Homo sapiens) (UniProt Q15910); assay: Inhibition of EZH2 in human A549 cells assessed as increase in TNFalpha-induced CXCL10 level for 24 hrs by ELISA; method in brief: as §3
[26] = biological target: Histone-lysine N-methyltransferase EZH2 (Homo sapiens) (UniProt Q15910); assay: Inhibition of EZH2 in human A549 cells assessed as increase in LPS-induced IL-6 level for 24 hrs by ELISA; method in brief: as §3
[27] = biological target: Histone-lysine N-methyltransferase EZH2 (Homo sapiens) (UniProt Q15910); assay: Inhibition of EZH2 in human A549 cells assessed as increase in TNF-alpha-induced TGFA level for 24 hrs by multiplexing laser bead assay; method in brief: as §2

Sequence of Histone-lysine N-methyltransferase EZH2 (Homo sapiens) (Q15910 whole entry, looked up): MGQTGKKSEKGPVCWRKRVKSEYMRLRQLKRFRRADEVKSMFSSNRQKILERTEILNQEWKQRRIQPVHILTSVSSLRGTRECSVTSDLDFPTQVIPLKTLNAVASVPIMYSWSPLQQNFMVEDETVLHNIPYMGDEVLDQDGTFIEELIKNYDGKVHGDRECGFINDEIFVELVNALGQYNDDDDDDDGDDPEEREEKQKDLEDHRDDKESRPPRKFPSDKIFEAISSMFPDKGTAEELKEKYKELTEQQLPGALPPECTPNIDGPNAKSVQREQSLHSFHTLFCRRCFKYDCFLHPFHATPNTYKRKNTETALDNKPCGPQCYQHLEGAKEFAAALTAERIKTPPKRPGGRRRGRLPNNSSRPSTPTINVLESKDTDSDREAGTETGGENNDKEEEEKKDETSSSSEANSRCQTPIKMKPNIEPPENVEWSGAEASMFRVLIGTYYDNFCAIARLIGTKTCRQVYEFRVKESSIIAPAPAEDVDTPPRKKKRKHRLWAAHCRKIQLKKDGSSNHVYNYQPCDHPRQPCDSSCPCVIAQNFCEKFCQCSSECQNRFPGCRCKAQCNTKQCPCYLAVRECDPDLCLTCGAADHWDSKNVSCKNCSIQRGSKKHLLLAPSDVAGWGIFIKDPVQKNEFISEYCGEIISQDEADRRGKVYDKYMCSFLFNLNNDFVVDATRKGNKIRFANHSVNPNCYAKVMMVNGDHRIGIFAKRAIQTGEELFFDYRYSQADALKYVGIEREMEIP

inhibition [1]: inactive
inhibition [2]: Active
inhibition [3]: inactive
inhibition [4]: Active
inhibition [5]: Active
inhibition [6]: Active
inhibition [7]: inactive
inhibition [8]: inactive
inhibition [9]: Active
inhibition [10]: inactive
inhibition [11]: Active
inhibition [12]: inactive
inhibition [13]: Active
inhibition [14]: inactive
inhibition [15]: Active
inhibition [16]: Active
inhibition [17]: Active
inhibition [18]: inactive
inhibition [19]: inactive
inhibition [20]: Active
inhibition [21]: Active
inhibition [22]: inactive
inhibition [23]: inactive
inhibition [24]: inactive
inhibition [25]: Active
inhibition [26]: Active
inhibition [27]: Active
Structure (SMILES): CCCc1cc(C)[nH]c(=O)c1CNC(=O)c1cc(-c2ccc(N3CCN(C(C)C)CC3)nc2)cc2c1cnn2C(C)C
